Screens as filed in PubChem.
Shown are actives, neighbours in structure and some others; about 2.7% of the full set was active somewhere.
MLL AF4-AF9 inh – blocks AF4 peptide binding to human AF9 | P42568 | AlphaScreen, biotin-AF4 peptide binding to FLAG-AF9 | inhibition, % at 10 µM | hit rate 0.47% among 350,000 | AID 651704;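 active means every replicate reaching a set inhibition limit, whatever the replicate mean, cut at about 25% in these data; inconclusive means mean inhibition reaches that limit but some replicates miss it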;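 further: 0% = plate neutral control median and 100% = total signal loss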
CaV13 ICDI inh – Primary screen for inhibitors of IQ motif and Ca2+-dependent inactivation inhibitor domain binding in CACNA1D, Förster resonance energy transfer in living cells, …; AID 743397; HEK cells, CFP/YFP FRET ICDI-IQ, plate reader, 10 min; percent FRET-ratio fall versus neutral wells; inhibition, % at 12.3 µM; hit rate 0.098% among 340,000;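 active means mean replicate inhibition of at least 30% and at least 1% of replicates passing that level; inconclusive means only one of the two criteria is met; inactive means neither criterion is met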;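 further: 0% = median of the neutral control wells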
SIRT5 block – inhibitors of human sirtuin-5 desuccinylase. Q9NXA8. inhibition, % at 15 µM. hit rate 1.1% among 330,000. Purified SirT5, succinyl-peptide AMC, trypsin-coupled fluorescence; in the data active means inhibition above about 15%; inconclusive means no clear call, values can overlap the other calls
Target sequence (Q9NXA8 whole entry, looked up): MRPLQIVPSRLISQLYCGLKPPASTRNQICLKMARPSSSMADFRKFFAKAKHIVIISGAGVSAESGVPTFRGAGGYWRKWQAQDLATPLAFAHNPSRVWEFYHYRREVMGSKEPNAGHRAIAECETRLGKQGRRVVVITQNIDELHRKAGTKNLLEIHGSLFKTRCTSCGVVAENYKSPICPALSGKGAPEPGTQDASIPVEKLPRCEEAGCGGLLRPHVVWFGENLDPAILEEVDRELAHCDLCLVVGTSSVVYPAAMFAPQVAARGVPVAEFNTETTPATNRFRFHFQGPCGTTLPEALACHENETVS
DENV2 CPE rescue – inhibitors of DENV2 cytopathic effect. DENV2-infected cells, cytopathic effect rescue, plate reader. CPE inhibition, % at 9.99 µM. hit rate 1.7% among 350,000; in the data active means CPE inhibition above about 20%, passing the limit was not always enough; inconclusive means no clear call, values can overlap the other calls; tested in BHK-21 cells;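 further: 0% = median of neutral control wells and 100% = median of positive control wells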
S100A4 MyoIIA – inhibitors of human S100A4 binding to myosin IIA peptide; hit rate 0.14% among 360,000; inhibition, % at 10.7 µM; P26447; AID 652163; S100A4/TAMRA-MyoIIA peptide fluorescence polarization;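 active means mean inhibition of at least 70% across replicates, with every replicate also reaching that level; inconclusive means mean inhibition reaches 70% but some replicates fall short; inactive means mean inhibition below 70%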
Target sequence (P26447 whole entry, looked up): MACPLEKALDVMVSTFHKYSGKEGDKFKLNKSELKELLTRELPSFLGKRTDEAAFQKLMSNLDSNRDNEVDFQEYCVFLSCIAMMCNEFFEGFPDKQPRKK
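System – human S100A4 monomer protein, biochemical binding assay · Buffer or medium – Calcium-containing HEPES buffer, pH 7.2 · Timing – 5 min between mix addition and reading · Also added – TAMRA-labelled myosin IIA heavy-chain peptide probe, 5 nM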
* hit, by the source's call; ? = inconclusive; · = no result given; ! = repeats disagree.

SMILES | MLL AF4-AF9 inh | CaV13 ICDI inh | SIRT5 block | DENV2 CPE rescue | S100A4 MyoIIA
C[C@H](CO)N1C[C@H](C)[C@@H](CN(C)C(=O)c2ccccn2)Oc2ncc(C3=CCCC3)cc2C1=O | -2 | · | -4 | ? | -43
CN1CCc2cccc3c2[C@H]1Cc1ccc(O)c(O)c1-3 | 29*! | -6 | 1 | 0 | 2
CSc1ccc(S(=O)(=O)NC2CC3CCC2C3)cc1 (configuration not stated) | 1 | -5 | 1 | 37* | -5
CC(C)NC(=O)N[C@@H]1C=C[C@H](CC(=O)N2CCCCC2)O[C@@H]1CO | -2 | · | 0 | 2 | 9
C#CCOCCOCCOCCNc1nc(N2CCN(C(=O)[C@H](CCCN=C(N)N)n3cc(C(N)[C@@H](C)CC)nn3)CC2)nc(N2CCN(C(=O)[C@H](CC(N)=O)n3cc([C@@H](N)C(C)C)nn3)CC2)n1 (some centres not stated) | · | -9 | · | 37* | 7
CC(C)NC(=O)N(C)C[C@H]1Oc2ccc(NC(=O)Nc3ccccc3)cc2CC(=O)N([C@@H](C)CO)C[C@@H]1C | -2 | · | · | -6 | 1
C/C=C\C(=O)Nc1cccc(C2=NOC3(C2)C[C@@H](C(N)=O)N(C(=O)c2ccc(OC)cc2)C3)c1 (some centres not stated) | -4 | -9 | -1 | 22* | 12
CN1c2ccc(-c3ccccc3F)cc2[C@@H]2[C@@H](CCN2S(=O)(=O)c2ccc(F)cc2)[C@@H]1CO | 5 | · | 6 | 53* | 7
C[C@H]1CCCCO[C@@H](CN(C)CC2CC2)[C@@H](C)CN([C@@H](C)CO)C(=O)c2cc(NC(=O)Nc3ccc(F)cc3)ccc2O1 | 1 | · | · | · | ·
COc1ccc2c3c(n(C)c2c1)[C@H](CO)N(Cc1ccc(F)cc1)CC31CCN(CC2CC2)CC1 | 7 | · | · | ? | 8
COc1ccccc1C(CNc1ncnc2sc(C)c(C)c12)N(C)C (configuration not stated) | 5 | -4 | -1 | 46* | -23
C[C@H](CO)N1C[C@H](C)[C@H](CN(C)Cc2ccccc2F)Oc2ncc(-c3ccccc3F)cc2C1=O | 2 | · | -11 | -5 | -3
C[C@@H]1CN([C@H](C)CO)C(=O)c2cccc(NC(=O)Nc3ccc(C(F)(F)F)cc3)c2O[C@H]1CN(C)C(=O)Nc1cccc2ccccc12 | 5 | · | 27* | 7 | -27
C[C@H]1CN([C@@H](C)CO)C(=O)c2cc(NC(=O)CCC(F)(F)F)ccc2O[C@@H]1CN(C)S(C)(=O)=O | 1 | · | 2 | 21* | -6
C/C=C/c1ccc([C@@H]2[C@H]3CN(Cc4ccccc4)CC(=O)N3[C@H]2CO)cc1 | 6 | · | -1 | -4 | 8
O=C(Cc1n[nH]c(=O)c2ccccc12)N1CCN(c2ccc(F)cc2)CC1 | 3 | 3 | · | -10 | 5
C[C@H]1CN([C@@H](C)CO)S(=O)(=O)c2ccc(Br)cc2O[C@@H]1CN(C)S(=O)(=O)c1ccccc1F | 1 | -9 | 0 | 36*! | 5
C/C=C/c1ccc2c(c1)O[C@H](CN(C)C(=O)c1cnccn1)[C@H](C)CN([C@H](C)CO)S2(=O)=O | -1 | · | -1 | -1 | 2
C[C@@H]1CN([C@@H](C)CO)C(=O)c2cc(NC(=O)Cn3cnnn3)ccc2O[C@H]1CN(C)S(C)(=O)=O | -1 | · | -1 | -2 | 3
Cc1cccc(-c2ccc([C@H]3[C@@H](CO)N4CCCCN(C(=O)NC(C)C)C[C@H]34)cc2)c1 | 0 | · | -1 | -17 | 13
C[C@@H]1CN([C@H](C)CO)C(=O)c2ccccc2-c2ccccc2CO[C@H]1CN(C)S(=O)(=O)c1cccs1 | 4 | · | 18* | -4 | -8
Cc1c(Cl)cnc(NC(=O)COC(=O)Cc2coc3ccc4ccccc4c23)c1Cl | -3 | -5 | -2 | 86* | -6
C[C@H]1CN([C@@H](C)CO)S(=O)(=O)c2ccc(C3=CCCCC3)cc2O[C@@H]1CN(C)Cc1cncnc1 | 8 | · | 3 | -9 | -5
COc1ccc(CN(C)C[C@@H]2Oc3c(NC(=O)Nc4ccc5c(c4)OCO5)cccc3C(=O)N([C@H](C)CO)C[C@H]2C)cc1 | -9 | · | 9 | 0 | 7
C[C@H](CO)N1C[C@H](C)[C@@H](CN(C)S(C)(=O)=O)Oc2ccc(NC(=O)Cc3ccccc3)cc2CC1=O | 2 | · | 7 | 23* | 10
SMILES | MLL AF4-AF9 inh | CaV13 ICDI inh | SIRT5 block | DENV2 CPE rescue | S100A4 MyoIIA
CCCCc1cc(=O)oc2cc(C)cc(OCC(=O)N3CCC(C(N)=O)CC3)c12 | -1 | · | -5 | 61* | 55
COC(=O)Cn1c(C(=O)N(C)C)cc2c1C[C@H]1CN(C(=O)c3ccccc3)[C@@](Cc3ccc(F)cc3)(C(=O)OC)[C@@H]21 | 4 | -7 | · | 63* | -2
O=C(CSc1ccccc1C(=O)O)NCc1ccccc1 | -7 | 10 | 15* | 5 | 1
O=C(Nc1ccccc1Cl)c1sccc1-c1ccccc1 | -3 | -2 | 79* | -7 | -4
O=C1CC[C@@H]2CC3(C[C@@H]4CCN1[C@H]24)Nc1ccccc1NC3=NC1CCCCC1 (some centres not stated) | 2 | -11 | -3 | -15 | -4
CC(C)CC#Cc1ccc2c(c1)O[C@H](CN(C)Cc1ccc(C(=O)O)cc1)[C@@H](C)CN([C@H](C)CO)S2(=O)=O | 11 | · | 29* | 10 | -4
COc1cccc(-c2cnc3c(NC(C)=O)cc(-c4ccc(OC)c(OC)c4)cn23)c1 | 0 | -5 | · | 12 | 1
COCCNC(=O)C1CCCN(C(=O)c2cc(C)nn2C(C)(C)C)CC1 (configuration not stated) | 0 | -4 | · | 21* | -14
CO[C@H]1CN(C)C(=O)c2ccc(NS(=O)(=O)CC(F)(F)F)cc2OC[C@@H](C)N(C)C[C@H]1C | -2 | · | -3 | 5 | 13
CCN(CC)S(=O)(=O)c1ccc(N2CCOCC2)c(NC(=O)c2ccccc2)c1 | 0 | -5 | 0 | 26* | -3
C[C@@H]1CN([C@@H](C)CO)C(=O)Cc2cc(NC(=O)Cn3cnnn3)ccc2O[C@@H]1CN(C)C(=O)Nc1ccc2c(c1)OCO2 | 1 | · | -4 | 23* | -15
COc1cccc(C(=O)Nc2nnc(-c3cccs3)o2)c1 | 45* | -5 | 4 | -7 | -15
CC1CN(c2ccc([N+](=O)[O-])c(NCCOc3ccc(Cl)cc3)c2)CC(C)N1 (configuration not stated) | 21 | -3 | -4 | -16 | -6
CN(C(=O)CC1C(=O)NCCN1Cc1ccccc1F)C1CCOCC1 (configuration not stated) | 1 | -6 | -6 | -3 | -3
COc1ccc(CN2CCCCCC2)cc1 | -3 | 3 | -1 | ? | 0
